Source: PubChem
Compounds with a hit are over-represented: about 9.2% of the library has one in this group of screens.
H69AR growth 86K: growth inhibitors of human H69AR lung tumor cells | H69AR lung tumor viability, ATP luminescence, 72 h; stronger effect = lower value | viability, % at 10 µM | 85,000 compounds, 6% hits | AID 598;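 active means viability at or below 40%; inactive means viability above 40%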;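 further: multidrug resistant small cell line overexpressing MRP-1 efflux transporter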
ERa coact inh: blocks coactivator binding to human estrogen receptor alpha. TR-FRET ER-alpha LBD / SRC-1 peptide, estradiol-bound. 86,000 compounds, 1.7% hits. inhibition, % at 25.6 µM. AID 629; in the data active means inhibition above about 50%
Target sequence (P03372 whole entry, looked up, the tested form may be a part): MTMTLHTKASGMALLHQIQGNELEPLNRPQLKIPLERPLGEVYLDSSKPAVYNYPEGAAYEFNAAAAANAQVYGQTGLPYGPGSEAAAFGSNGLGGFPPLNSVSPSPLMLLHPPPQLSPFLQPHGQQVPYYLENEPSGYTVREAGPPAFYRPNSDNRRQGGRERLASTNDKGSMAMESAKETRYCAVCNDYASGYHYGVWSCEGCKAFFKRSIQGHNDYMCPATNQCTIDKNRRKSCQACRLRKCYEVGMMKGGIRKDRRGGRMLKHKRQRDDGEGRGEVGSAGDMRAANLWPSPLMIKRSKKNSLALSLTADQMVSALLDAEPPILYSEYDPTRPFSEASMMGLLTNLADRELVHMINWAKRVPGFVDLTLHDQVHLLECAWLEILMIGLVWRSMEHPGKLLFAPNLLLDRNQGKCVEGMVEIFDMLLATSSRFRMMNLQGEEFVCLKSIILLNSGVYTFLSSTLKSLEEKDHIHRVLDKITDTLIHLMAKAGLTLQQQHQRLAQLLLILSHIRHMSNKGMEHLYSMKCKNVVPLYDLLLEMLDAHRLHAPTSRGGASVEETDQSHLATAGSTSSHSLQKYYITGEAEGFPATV
HUVEC inhibit: inhibitors of human endothelial cell proliferation; HUVEC proliferation, CellTiter-Glo luminescence, 72 h; stronger effect = lower value; viability, % at 10 µM (by protocol); 86,000 compounds, 1.1% hits;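 active means viability at or below 30%; inactive means viability above 30%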
ERa coact pot: enhances coactivator binding to human estrogen receptor alpha; 86,000 compounds, 1.3% hits; coactivator binding (% of control), % at 25.6 µM; P03372; TR-FRET ERalpha-LBD/SRC-Cy5 coactivator binding, 2 h; 100 = basal binding, no effect; AID 639; in the data active means activity above about 200%;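 further: binding measured in presence of low estradiol as agonist stimulus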
Lung fibro prol: blocks proliferation of human lung fibroblasts; LL 47 human lung fibroblast viability, ATP luminescence; stronger effect = lower value; viability, % at 10 µM; 85,000 compounds, 1.1% hits; AID 719;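 active means viability at or below 50% in the single dose screen; inactive means viability above 50%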;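 further: compound exposure lasted 72 h before the ATP readout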
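Test system: LL 47 human lung fibroblasts; Quantity: 1,150 cells/well; Buffer or medium: IMEM plus 15% FBS; Dosing: tenfold compound dosing solution, DMSO at 0.1%; Timing: overnight cell rest, 72 h compound treatment at 37 °C; Detection: ATP-based CellTiter-Glo luminescent readout; Read-out basis: viability percentage against median untreated-cell control; Controls: cell-only wells, no compound.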
ERb coact inh: ER-beta (human) coactivator binding inhibition. inhibition, % at 25.6 µM. 86,000 compounds, 1.3% hits. AID 633. TR-FRET ER-beta LBD / SRC1-Cy5 peptide binding; receptor agonist-loaded with 1 µM estradiol. Q92731;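 active means compounds whose percent inhibition of the receptor-coactivator binding signal exceeds about 50% in the single-dose screen, limit read from the data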
Each line names hits and unclear results; the compound was inactive in the other large screens; [ ] = another dose, or the depositor's remark.

O=C(NC1=NCCS1)c1ccc(-c2ccc(Cl)cc2)o1	none
COc1ccc(N(CC(=O)N2CCc3ccccc32)S(=O)(=O)c2c(C)n[nH]c2C)cc1	none
CCCCCCn1cnc2c(c1=O)c1nc3ccccc3nc1n2/N=C/c1ccco1	none
O=C(NCc1ccccn1)c1ccc(/C=N/O)nc1	ERb coact inh 65.8[fluorescence artefact?]
Fc1ccc2[nH]c3c(N4CCN(C5CCCCC5)CC4)ncnc3c2c1	none
COc1ccc(S(=O)(=O)NCc2ccccn2)c(Cl)c1Cl	none
CC1CCN(S(=O)(=O)c2ccc(NC(=O)Cc3ccccc3)cc2)CC1	none
CCn1c(SCC(=O)Nc2ccccc2OC)nc2ccccc2c1=O	none
O=S(=O)(Nc1cccc2cccnc12)c1ccc(S(=O)(=O)N2CCCC2)cc1	H69AR growth 86K 6.0
CCCCN(CCCC)S(=O)(=O)c1ccc(C(=O)Nc2nnc(COC)o2)cc1	H69AR growth 86K 27
COc1ccc(/C(N)=N/OC(=O)c2cccc([N+](=O)[O-])c2)cc1OC	none
COCc1c(C)cc(C)c(/C=N/O)c1C	none
COc1ccc(OC)c(N)c1	ERa coact inh 91[fluorescence artefact?], ERb coact inh 63[fluorescence artefact?]
Cc1cc(OCC(=O)Nc2cc(-c3nn4c(C)nnc4s3)ccc2C)ccc1Cl	ERa coact pot 621.5[fluorescence artefact?]
C=CCN1C(=O)C2(NNc3ccccc3O2)c2ccccc21 (configuration not stated)	H69AR growth 86K 13, HUVEC inhibit 23
COc1cccc(/C=C2\C(=O)C(=O)c3ccccc32)c1	H69AR growth 86K 5.3
C=C(C)C1Cc2c(C)nn(-c3cc(C)c4ccccc4n3)c2C1 (configuration not stated)	none
CCOC(=O)C1=C(N)Oc2c(c(=O)[nH]c3ccccc23)C1c1ccccc1 (configuration not stated)	H69AR growth 86K 13.2
COc1ccc(-c2c/c(=N\c3nc(-c4ccccc4)c(C)s3)c3ccccc3o2)cc1O	H69AR growth 86K 31, Lung fibro prol 40
O=c1c2c(-c3ccco3)csc2nc(SCc2cn3cccnc3n2)n1-c1ccccc1	ERa coact inh 67[fluorescence artefact?]
COc1ccccc1NC(=O)CN1CCN(CC(=O)Nc2ccc3c(c2)OCO3)CC1	H69AR growth 86K 9.8
O=C(CCn1c(=O)oc2ccccc21)N1CCc2ccccc21	none
CN1CCC(=NNC(=O)C(=O)NC(C)(C)C)CC1	none
C=CCNC(=O)c1c(N)n(-c2cccc(S(N)(=O)=O)c2)c2nc3ccccc3nc12	none
COc1ccc(OC)c(C(=O)CSc2nnc(-c3ccc(OC)c(OC)c3)o2)c1	ERa coact pot 329, Lung fibro prol 30
O=S(=O)(NCc1ccc2c(c1)OCO2)c1cccc2cccnc12	none
COc1ccc(C2CCCN2C(=O)c2cccs2)cc1 (configuration not stated)	none
O=C(CN1CCC(NC(=O)c2ccco2)CC1)Nc1cccc2ccccc12	none
CCOC(=O)C(C(=O)Nc1ccccc1)C1CCCCC1 (configuration not stated)	none
O=C(NCCc1ccccc1)c1cccs1	none
CCn1c(SCC(=O)Nc2ccc(NC(=O)c3ccco3)c(OC)c2)nc2ccccc2c1=O	H69AR growth 86K 10.0, ERa coact inh 65.2
Cc1cccc(-n2ncc3c(NCc4ccccn4)ncnc32)c1	none
CCOC(=O)C1=C(C)NC(=O)NC1c1c(O)ccc2ccccc12 (configuration not stated)	none
CCc1c(C#N)c(N)nc(SCC(=O)OCc2ccccc2)c1C#N	ERa coact pot 207[fluorescence artefact?]
O=C(Cc1sc(-c2ccccc2Cl)nc1-c1ccccc1)Nc1ccccc1	ERa coact pot 235[fluorescence artefact?], Lung fibro prol 23
Cc1ccc(NC(=O)CSc2nc3ccccc3c(=O)n2CCCN2CCCCC2)cc1C	H69AR growth 86K 2.2, HUVEC inhibit 12.8, Lung fibro prol 3.0
Cn1c(C(C#N)C(=O)c2sc3ccccc3c2Cl)nc2ccccc21 (configuration not stated)	H69AR growth 86K 17.1
O=C(NCc1ccco1)c1cc2ccccc2c(=O)o1	ERa coact inh 57.1
CCCOC(=O)c1cc(-c2ccc(/C=C3/C(=O)N(C)C(=O)C(C#N)=C3C)o2)ccc1Cl	ERa coact inh 83[fluorescence artefact?], ERb coact inh 67
CCOC(=O)c1sc(C)c2c(=O)n(CC(=O)c3ccc(Br)cc3)nnc12	ERb coact inh 59[fluorescence artefact?]
Cc1oc2nc(SCCCC(=O)NCCCO)nc(N)c2c1C	none
COc1ccccc1CN1CC(C(=O)NCc2cccnc2)CC1=O (configuration not stated)	none
O=C(Oc1c(Cl)cc(Cl)c2cccnc12)c1ccco1	H69AR growth 86K 1.8, Lung fibro prol 43
Cc1cc(NC(=O)CSc2nc3c(sc4ccccc43)c(=O)n2CCCN2CCOCC2)n[nH]1	H69AR growth 86K 33, Lung fibro prol 39
Cn1c(=O)c2nc(-c3ccc(Cl)cc3Cl)oc2c2ccccc21	ERa coact inh 59[fluorescence artefact?]
Cc1c(NC(=O)COc2ncnc3ccccc23)c(=O)n(-c2ccccc2)n1C	none
Cc1cc(/C=N/n2cnnc2)c(C)n1-c1ccc(OCc2ccc(Cl)cc2Cl)cc1	H69AR growth 86K 5.8, HUVEC inhibit 2.6
N#Cc1c(SCC(N)=O)nc2c(c1-c1ccc(OCc3ccccc3)cc1)CCCC2	ERa coact pot active[fluorescence artefact?]
CC(NC(=O)C1CC1)C(c1cccs1)N1CCN(c2ccccc2)CC1 (configuration not stated)	ERb coact inh 56[fluorescence artefact?]
CN(C)c1ccc(/C=C(\C#N)C(=O)Nc2nc3c(s2)CCN(Cc2ccccc2)C3)cc1	H69AR growth 86K 2.4, HUVEC inhibit 23.5
CC1CC(C)CN(C(=O)c2ccc3c(=O)n(Cc4ccc5c(c4)OCO5)c(=S)[nH]c3c2)C1 (configuration not stated)	none
COc1nc(-c2ccc(Cl)cc2)ccc1-c1noc(-c2ccco2)n1	ERa coact pot 376
O=C(NC1CCCCC1)c1cccc(Cn2cc(Cl)cn2)c1	none
Cc1ccc(C(=O)O)cc1-c1ccc(/C=C2/NC(=O)N(c3ccccc3)C2=O)o1	ERa coact inh 79.6[fluorescence artefact?], ERb coact inh 81.0[fluorescence artefact?]
Cc1cc(C)nc(NC(=O)CSc2nn(C)c(=S)s2)n1	ERa coact inh 65
Cc1ccc(/C=C/C(=O)c2ccc(C)cc2)cc1	none
CC1Cc2ccccc2N1C(=O)C1CCCN(S(=O)(=O)c2cccc3cccnc23)C1 (configuration not stated)	H69AR growth 86K 37
c1ccc2c(N3CCCC3)nc(-c3ccncc3)nc2c1	none
Cc1cc(NC(=O)CSc2nc3c(sc4ccccc43)c(=O)n2CCc2ccccc2)n[nH]1	ERa coact inh 50[fluorescence artefact?]
CC(C)(C)NC(=O)/C=N/O	ERb coact inh 99[fluorescence artefact?]
